In ChEMBL document CHEMBL1156811, “2,4,6-trisubstituted triazines as protein a mimetics for the treatment of autoimmune diseases” (J Med Chem, 2010):
Activity calls are given as the source filed them. The calls are words filed in the database; no cut-off is given here.

Experiments:
[1] = Inhibition of protein A binding to horseradish peroxidase-conjugated human IgG in PBS solution by Protein A human IgG competitive ELISA
In short: (§1)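 Plate wells coated overnight at 4 °C with protein A (0.8 ug/well), washed with PBS, and blocked with 2% BSA for 1 h at 37 °C. Compound diluted in PBS or PBS–20% DMSO was added with HRP-conjugated human IgG and incubated 1 h at 37 °C. After washing, bound HRP-IgG was developed with ABTS for 20 min in the dark at room temperature and read at 405 nm. IC50 is the concentration inhibiting 50% binding.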

[2] = Inhibition of protein A binding to horseradish peroxidase-conjugated human IgG in 20% DMSO/PBS solution by Protein A human IgG competitive ELISA; in short: as §1
[3] = Inhibition of protein A binding to heat aggregated human IgG
Mus musculus [4] = assay: Reduction of antibody immune complexes in NZB/NZW-F1 mouse systemic lupus erythematosus model at 50 mg/kg, iv administered once weekly starting from week 12 relative to untreated control; assay type: functional, organism-based; set-up: dose 50 mg/kg
[5] = biological target: T1, Low affinity immunoglobulin gamma Fc region receptor II-a (Homo sapiens, UniProt P12318); assay: Inhibition of heat aggregated human IgG binding to human Fc-gamma-R2a
T1 sequence (P12318 whole entry): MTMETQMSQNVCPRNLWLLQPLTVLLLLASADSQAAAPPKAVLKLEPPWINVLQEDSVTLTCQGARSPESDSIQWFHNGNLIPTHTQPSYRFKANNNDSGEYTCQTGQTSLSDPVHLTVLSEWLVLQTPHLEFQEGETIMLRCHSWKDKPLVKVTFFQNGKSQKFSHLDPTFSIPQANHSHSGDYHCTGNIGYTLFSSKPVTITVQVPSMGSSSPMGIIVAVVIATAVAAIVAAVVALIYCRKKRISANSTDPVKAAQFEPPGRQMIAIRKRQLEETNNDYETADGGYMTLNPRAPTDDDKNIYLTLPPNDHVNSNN

Mus musculus [6] = assay: Reduction of anti-dsDNA antibody levels in NZB/NZW-F1 mouse systemic lupus erythematosus model at 50 mg/kg, iv administered once weekly starting from week 12 relative to untreated control; assay type: functional
In short: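 NZB/NZW F1 hybrid mice were given 50 mg/kg intravenously once weekly from week 12, against vehicle-treated controls. Serum anti-dsDNA autoantibodies were measured by a literature method, and total IgG was also monitored.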

[7] = biological target: Low affinity immunoglobulin gamma Fc region receptor III-B (Homo sapiens, UniProt O75015); assay: Inhibition of heat aggregated human IgG binding to human Fc-gamma-R3b
Sequence of Low affinity immunoglobulin gamma Fc region receptor III-B (O75015 whole entry): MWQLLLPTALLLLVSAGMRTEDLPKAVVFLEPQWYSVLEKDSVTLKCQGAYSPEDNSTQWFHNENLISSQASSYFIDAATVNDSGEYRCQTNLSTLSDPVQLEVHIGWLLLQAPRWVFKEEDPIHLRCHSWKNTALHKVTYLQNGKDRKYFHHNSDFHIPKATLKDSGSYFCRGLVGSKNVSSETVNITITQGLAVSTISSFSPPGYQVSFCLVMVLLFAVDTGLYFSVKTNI

Mus musculus [8] = assay: Reduction of immune complex deposits in homozygous fas mutant MRL/lpr mouse systemic lupus erythematosus model at 50 mg/kg, iv administered once weekly for 5 consecutive weeks between 18 and 22 weeks by electron microscopy; assay type: functional, organism-based; set-up: dose 50 mg/kg
In short: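 MRL/lpr mice (homozygous fas mutation) received 50 mg/kg or vehicle intravenously once a week for 5 consecutive weeks, between weeks 18 and 22. Mice were then sacrificed, and immune complex deposition in kidney tissue was recorded by electron microscopy.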

| SMILES | IC50 ([1]; read-out: IC50) [nM] | other results |
| --- | --- | --- |
| OCCNc1nc(NCCc2ccc(Nc3nc(NCCO)nc(Nc4ccccc4F)n3)cc2)nc(Nc2ccccc2F)n1 |  | IC50 [1]: Not Active; IC50 [2]: Not Active |
| Nc1cccc(Nc2nc(NCCO)nc(NCCc3ccc(Nc4nc(NCCO)nc(NCCO)n4)cc3)n2)c1 | 94 | IC50 ([2]; read-out: IC50): 81 nM |
| Nc1cccc(Nc2nc(NCCO)nc(NCCc3ccc(Nc4nc(NCCc5ccccc5N)nc(Nc5cccc(N)c5)n4)cc3)n2)c1 | 185 |  |
| Nc1cccc(Nc2nc(NCCO)nc(NCCc3ccc(Nc4nc(NCCO)nc(Nc5ccc(F)cc5)n4)cc3)n2)c1 | 361 | IC50 ([2]; read-out: IC50): 204 nM |
| Nc1cccc(Nc2nc(NCCO)nc(NCCCNc3nc(NCCO)nc(Nc4cccc(N)c4)n3)n2)c1 | 56 |  |
| Nc1cccc(Nc2nc(NCCO)nc(NCCOCCNc3nc(NCCO)nc(Nc4cccc(N)c4)n3)n2)c1 | 70 | IC50 ([2]; read-out: IC50): 5190 nM |
| CN1CCN(c2nc(Nc3ccc(CCNc4nc(NCCO)nc(Nc5cccc(N)c5)n4)cc3)nc(Nc3cccc(N)c3)n2)CC1 | 59 |  |
| Nc1cccc(Nc2nc(NCCO)nc(NCCc3ccc(Nc4nc(NCCc5ccccc5)nc(Nc5cccc(N)c5)n4)cc3)n2)c1 | 449 |  |
| Nc1cccc(Nc2nc(NCCO)nc(NCCNc3nc(NCCO)nc(Nc4cccc(N)c4)n3)n2)c1 | 58 |  |
| Nc1cccc(Nc2nc(NCCO)nc(NCCc3ccc(Nc4nc(NCCO)nc(Nc5ccc(Cl)cc5)n4)cc3)n2)c1 | 841 | IC50 ([2]; read-out: IC50): 893 nM |
| Nc1cccc(Nc2nc(NCCO)nc(Nc3ccc(Nc4nc(NCCO)nc(Nc5cccc(N)c5)n4)cc3)n2)c1 | 157 |  |
| CN(C)CCNc1nc(Nc2ccc(CCNc3nc(NCCO)nc(Nc4cccc(N)c4)n3)cc2)nc(Nc2cccc(N)c2)n1 | 89 |  |
| CC(Nc1nc(NCCO)nc(Nc2cccc(N)c2)n1)c1ccc(Nc2nc(NCCO)nc(Nc3cccc(N)c3)n2)cc1 (stereo unspecified) |  | IC50 [1]: Not Active |
| CS(=O)(=O)c1cccc(Nc2nc(NCCO)nc(Nc3ccc(CCNc4nc(NCCO)nc(Nc5cccc(N)c5)n4)cc3)n2)c1 | 243 | IC50 ([2]; read-out: IC50): 192 nM |
| N=C(N)CCNc1nc(NCCO)nc(NCCc2ccc(Nc3nc(NCCO)nc(Nc4cccc(F)c4)n3)cc2)n1 |  | IC50 [1]: Not Active; IC50 [2]: Not Active |
| Nc1cccc(Nc2nc(NCCO)nc(Nc3cccc(Nc4nc(NCCO)nc(Nc5cccc(N)c5)n4)c3)n2)c1 | 293 |  |
| Nc1cccc(CNc2nc(Nc3ccc(CCNc4nc(NCCO)nc(Nc5cccc(N)c5)n4)cc3)nc(Nc3cccc(N)c3)n2)c1 | 141 |  |
| Nc1ccc(CCNc2nc(Nc3ccc(CCNc4nc(NCCO)nc(Nc5cccc(N)c5)n4)cc3)nc(Nc3cccc(N)c3)n2)cc1 | 54 | IC50 [3]: 83 nM; Activity (Mus musculus [4]): Active; IC50 [5]: 12000 nM; fold change (FC) (Mus musculus [6]): 2; IC50 [7]: 57000 nM; Activity (Mus musculus [8]): Active |

| SMILES | IC50 ([1]; read-out: IC50) [nM] | other results |
| --- | --- | --- |
| CN(C)c1ccc(CCNc2nc(Nc3ccc(CCNc4nc(NCCO)nc(Nc5cccc(N)c5)n4)cc3)nc(Nc3cccc(N)c3)n2)cc1 | 695 |  |
| Nc1cccc(Nc2nc(NCCO)nc(NCCc3ccc(Nc4nc(NCCc5ccc(O)cc5)nc(Nc5cccc(N)c5)n4)cc3)n2)c1 |  | IC50 [1]: Not Active |
| Nc1cccc(CCNc2nc(Nc3ccc(CCNc4nc(NCCO)nc(Nc5cccc(N)c5)n4)cc3)nc(Nc3cccc(N)c3)n2)c1 | 119 |  |
| CC(C)(CNc1nc(NCCO)nc(Nc2cccc(N)c2)n1)CNc1nc(NCCO)nc(Nc2cccc(N)c2)n1 | 41 |  |
| Nc1cccc(Nc2nc(NCCO)nc(Nc3ccc4c(c3)CCN4c3nc(NCCO)nc(Nc4cccc(N)c4)n3)n2)c1 | 80 |  |
| Nc1cccc(Nc2nc(NCCO)nc(NCCc3ccc(Nc4nc(Nc5cccc(N)c5)nc(Nc5cccc(N)c5)n4)cc3)n2)c1 | 56 |  |
| Nc1cccc(Nc2nc(NCCO)nc(NCCc3cccc(Nc4nc(NCCO)nc(Nc5cccc(N)c5)n4)c3)n2)c1 |  | IC50 [1]: Not Active |
| Nc1cccc(Nc2nc(NCCO)nc(NCCCCNc3nc(NCCO)nc(Nc4cccc(N)c4)n3)n2)c1 | 187 |  |
| Nc1cccc(Nc2nc(NCCO)nc(NCCc3ccc(Nc4nc(NCCO)nc(Nc5cccc(N)c5)n4)cc3)n2)c1 | 84 | IC50 ([2]; read-out: IC50): 144 nM |
| NCCNc1nc(NCCO)nc(Nc2ccc(CCNc3nc(NCCO)nc(Nc4cccc(N)c4)n3)cc2)n1 | 410 | IC50 ([2]; read-out: IC50): 749 nM |
| Nc1cccc(Nc2nc(NCCO)nc(NCC(O)CNc3nc(NCCO)nc(Nc4cccc(N)c4)n3)n2)c1 | 56 |  |
| Nc1cccc(Nc2nc(NCCO)nc(NCCc3ccc(Nc4nc(NCCO)nc(Nc5cccc(F)c5)n4)cc3)n2)c1 | 382 | IC50 ([2]; read-out: IC50): 209 nM |
| Nc1cccc(Nc2nc(NCCO)nc(NCCc3ccc(Nc4nc(NCCc5cccc(O)c5)nc(Nc5cccc(N)c5)n4)cc3)n2)c1 | 118 |  |
| Nc1cccc(Nc2nc(NCCO)nc(NCCc3ccc(Nc4nc(NCC(O)c5cccc(N)c5)nc(Nc5cccc(N)c5)n4)cc3)n2)c1 (stereo unspecified) | 130 |  |
| CN(C)c1nc(Nc2ccc(CCNc3nc(NCCO)nc(Nc4cccc(N)c4)n3)cc2)nc(Nc2cccc(N)c2)n1 | 89 |  |
| Nc1cccc(Nc2nc(NCCO)nc(NCCc3ccc(Nc4nc(Nc5cccc(N)c5)nc(NC5CCNC5)n4)cc3)n2)c1 (stereo unspecified) | 233 |  |
| Nc1cccc(Nc2nc(NCCO)nc(NCCc3ccc(Nc4nc(NCCc5ccc(F)cc5)nc(Nc5cccc(N)c5)n4)cc3)n2)c1 | 531 |  |
